Reference: ChEMBL document CHEMBL1125614, “Synthesis of 2-exo- and 2-endo-mecamylamine analogues. Structure-activity relationships for nicotinic antagonism in the central nervous system” (J Med Chem, 1991)

How the values were obtained:
[1] = Partition coefficient (logP); type: physicochemical; settings: octanol/water
How it was run: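 Octanol-water partition coefficient, calculated (not measured) from structure by the Rekker fragment procedure.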

Mus musculus [2] = assay: In vivo nicotinic antagonism relative to (+/-)-exo-mecamylamine measured in mice; type: functional
How it was run: (§1)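 Mice; antagonist or saline sc 10 min before saline or nicotine ditartrate at its ED84 dose. Spontaneous activity counted in photocell cages, % depression vs saline. Tail-flick latency to heat measured 5 min after nicotine, 10-s cutoff, as % MPE. % antagonism per assay; AD50 with 95% confidence limits by Litchfield-Wilcoxon. Potency ratio = compound AD50 / racemic mecamylamine AD50; relative potency averages both assays.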

Mus musculus [3] = assay: In vivo nicotinic antagonism relative to (+/-)-exo-mecamylamine measured in mice; stimulant; type: functional, organism-based; how it was run: as §1

**Q.** Which logP ([1]; read-out: logP) does the source give for `CNC1CC2CCC1C2` (racemic) here?
**A.** 1.97

**Q.** What about the Relative potency (Mus musculus [2]) of the same molecule?
**A.** >40

**Q.** With `CNC1C2CCC(C2)C1(C)C` (racemic) as the molecule, how does the logP ([1]; read-out: logP) read?
**A.** 3.01

**Q.** What about the Relative potency (Mus musculus [2]) of the same molecule?
**A.** 1.2

**Q.** For `CNC1(C)C2CCC(C2)C1(C)C` (single isomer, unassigned; (+)) [MECAMYLAMINE], which Relative potency (Mus musculus [2]) is on record?
**A.** 3

**Q.** With `CN(C)C1CC2CCC1(C)C2(C)C` (racemic) as the molecule, how does the logP ([1]; read-out: logP) read?
**A.** 3.96

**Q.** What about the Relative potency (Mus musculus [2]) of the same molecule?
**A.** 10.5

**Q.** Which logP ([1]; read-out: logP) does the source give for `CNC1CC2CCC1(C)C2(C)C` (racemic) here?
**A.** 3.53

**Q.** And the Relative potency (Mus musculus [2])?
**A.** 8.6

**Q.** What does the source list for `CNC1(C)C2CCC(C2)C1(C)C` (racemic) [MECAMYLAMINE]?
**A.** logP [1]: 3.53; Relative potency (Mus musculus [2]): 1

**Q.** With `CN[C@H]1C2(C)CCC(C2)C1(C)C` (single isomer, unassigned; (+)) as the molecule, how does the Relative potency (Mus musculus [2]) read?
**A.** 1.9

**Q.** With `CNC1(C)C2CCC(C2)C1(C)C` (single isomer, unassigned; (-)) [MECAMYLAMINE] as the molecule, how does the Relative potency (Mus musculus [2]) read?
**A.** 1.4

**Q.** Which Relative potency (Mus musculus [2]) does the source give for `CN[C@@H]1C2(C)CCC(C2)C1(C)C` (single isomer, unassigned; (+)) here?
**A.** 1.2

**Q.** For `CNC1C2CCC(C2)C1C` (racemic), which logP ([1]; read-out: logP) is on record?
**A.** 2.49

**Q.** What about the Relative potency (Mus musculus [2]) of the same molecule?
**A.** 18.1

**Q.** Which logP ([1]; read-out: logP) does the source give for `CN[C@H]1C2(C)CCC(C2)C1(C)C` (single isomer, unassigned; (-)) here?
**A.** 3.53

**Q.** What about the Relative potency (Mus musculus [2]) of the same molecule?
**A.** 6.2

**Q.** Which results are given for `CCNC1C2CCC(C2)C1c1ccccc1` (racemic) [FENCAMFAMIN]?
**A.** Relative potency (Mus musculus [3]): Stimulant; logP ([1]; read-out: logP): 4.15

**Q.** For `CN[C@@H]1C2(C)CCC(C2)C1(C)C` (single isomer, unassigned; (-)), which logP ([1]; read-out: logP) is on record?
**A.** 3.53

**Q.** And the Relative potency (Mus musculus [2])?
**A.** 1.7

**Q.** With `CN(C)C1(C)C2CCC(C2)C1(C)C` (racemic) [DIMECAMINE] as the molecule, how does the logP ([1]; read-out: logP) read?
**A.** 3.96

**Q.** And the Relative potency (Mus musculus [2])?
**A.** 1.5
